Source: PubChem BioAssay (Johns Hopkins Ion Channel Center)
Compounds with a hit are over-represented: about 2.3% of the library has one in this group of screens.
TRPC4 inh: inhibitors of mouse TRPC4 channel; AID 2247; HEK293 TRPC4beta/mu-opioid, DAMGO-evoked Fluo4 calcium flux; hits give low values; Q9QUQ5; B-score at 10 µM; 300,000 compounds, 0.39% hits;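 active = B-score over 3 SD under the library average, no early fluorescence shift, positive overall ratio signal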
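System: stable TRPC4beta/mu-opioid receptor HEK293 cells; Dosing: single-point compound dosing; Measured by: Fluo4 Ca2+ flux fluorescence; Read-out basis: per-well B score of integrated baseline-normalized Fluo4 ratio.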
TRPC4 PAM: TRPC4 (mouse) allosteric potentiation; HEK293 TRPC4beta/mu-opioid, DAMGO EC20, Fluo-4 Ca2+ flux; hits give high values; AID 2227; 310,000 compounds, 0.42% hits; Q9QUQ5; B-score at 10 µM;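 active = B-score of calcium response area above 5 SD of library B-scores, with initial fluorescence ratio within 5 SD of library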;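 note: B-score of integrated fluorescence ratio over time as area under calcium response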
TRPC6 inh: blocks the mouse TRPC6 cation channel; Q61143; HEK293-TRPC6, membrane potential dye, ACh-evoked depolarization; hits give low values; B-score at 10 µM; 310,000 compounds, 1.1% hits; AID 2553;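 active = B-score under library mean minus 3 SD, initial fluorescence not abnormally high, positive integrated signal ratio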;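 note: B-score derived from integrated fluorescence ratio over the kinetic read; more negative B-score means stronger inhibition of depolarization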
Target sequence (Q61143 whole entry, looked up): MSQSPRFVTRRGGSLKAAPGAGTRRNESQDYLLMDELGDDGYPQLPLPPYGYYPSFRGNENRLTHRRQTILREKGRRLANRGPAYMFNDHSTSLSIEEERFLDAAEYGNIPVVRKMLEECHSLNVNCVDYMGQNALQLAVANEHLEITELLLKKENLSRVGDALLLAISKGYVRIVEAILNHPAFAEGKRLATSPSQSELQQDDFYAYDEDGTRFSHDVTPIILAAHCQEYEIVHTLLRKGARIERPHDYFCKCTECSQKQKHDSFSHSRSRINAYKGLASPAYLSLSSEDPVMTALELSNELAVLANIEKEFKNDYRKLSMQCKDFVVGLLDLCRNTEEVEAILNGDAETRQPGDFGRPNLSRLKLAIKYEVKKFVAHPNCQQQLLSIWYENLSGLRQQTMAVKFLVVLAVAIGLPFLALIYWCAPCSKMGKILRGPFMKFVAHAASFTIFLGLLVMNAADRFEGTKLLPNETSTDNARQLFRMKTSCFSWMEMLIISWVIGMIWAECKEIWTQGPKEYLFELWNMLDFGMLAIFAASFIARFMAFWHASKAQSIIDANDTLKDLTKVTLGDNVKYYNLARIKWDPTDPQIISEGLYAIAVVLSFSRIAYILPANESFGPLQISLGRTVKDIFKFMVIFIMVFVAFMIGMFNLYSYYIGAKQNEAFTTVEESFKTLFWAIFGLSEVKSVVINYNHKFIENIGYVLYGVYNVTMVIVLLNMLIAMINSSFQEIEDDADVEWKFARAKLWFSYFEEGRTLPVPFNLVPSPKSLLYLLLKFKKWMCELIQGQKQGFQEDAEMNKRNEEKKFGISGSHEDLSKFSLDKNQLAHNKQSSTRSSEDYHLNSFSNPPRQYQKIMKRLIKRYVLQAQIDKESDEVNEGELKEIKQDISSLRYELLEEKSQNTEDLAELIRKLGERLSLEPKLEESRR
TRPC4 act: TRPC4 (mouse) channel activation. HEK293 TRPC4beta/mu-opioid, Fluo4 calcium fluorescence; hits give high values. B-score at 10 µM. 310,000 compounds, 0.49% hits. AID 2237;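 active = B-score above 5 SD of library B-scores, and initial fluorescence ratio not above library mean plus 5 SD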;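 note: positive B-score marks a calcium rise read as TRPC4 activation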
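Assay system: HEK293 stable line with TRPC4beta plus mu-opioid receptor; schedule: 45 min room-temperature Fluo4 loading, 110 s read; technique: kinetic Fluo4 calcium fluorescence; evaluation: integrated baseline-normalised fluorescence ratio, converted to per-well B score; controls: buffer (low) and maximal DAMGO (high)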
TRPC6 act: mouse TRPC6 channel activation; Q61143; HEK293-TRPC6 membrane potential dye fluorescence; hits give high values; B-score at 10 µM; 310,000 compounds, 0.13% hits; AID 2550;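 active = B-score of the integrated fluorescence ratio above library mean plus 3 SD, and starting fluorescence ratio within library mean plus 5 SD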;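 note: higher score means more depolarization so channel activation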
* marks the source's active call; other numbers are inactive results; i = inactive; . = no result shown.

SMILES	TRPC4 inh	TRPC4 PAM	TRPC6 inh	TRPC4 act	TRPC6 act
CCC(C)C(=O)Nc1nnc(SCC(=O)NC(C)(C)C)s1 (stereo not given)	i	i	i	i	i
CN(C)C(CNC(=O)Cc1cccc(C(F)(F)F)c1)c1ccccc1 (stereo not given)	-7*	i	i	161*	i
COCCCN(C(=O)Cc1csc(-c2cccc(Cl)c2)n1)c1c(N)n(Cc2ccccc2)c(=O)[nH]c1=O	i	i	i	i	i
Cc1ccc(COn2c(-c3ccc(Cl)cc3Cl)nc3ncccc32)cc1	-8*	i	i	59*	i
COc1ccc(CCNC(=O)c2cc3c(=O)n4ccccc4nc3n(C3CCCCC3)c2=N)cc1	i	i	i	i	i
CC(=O)Nc1ccc(C(=O)CSc2cc(C)c3cccc(C)c3n2)cc1	i	i	i	i	i
COCC1=C(C(=O)OC)C(c2ccco2)n2ncnc2N1 (stereo not given)	i	i	i	i	i
CCCCc1cc(O)c(CCCC)c(O)c1	i	11*	i	65*	i
Clc1cccc(Cl)c1C1Nc2cccc3cccc(c23)N1	i	i	-5.5*	i	i
Cc1cccc(/C=N/NC(=O)c2cc(Br)ccc2O)n1	i	65*	i	i	i
c1ccc(-n2cc(CNCCc3cscn3)c(-c3ccc4c(c3)OCO4)n2)cc1	i	i	i	46*	i
CC(Oc1ccc(Cl)cc1)C(=O)NNC(=S)NC(=O)c1ccco1 (stereo not given)	i	i	i	183*	i
CCN(CC)c1ncnc2c1[nH]c1ccccc12	-5*	i	i	i	i
O=[N+]([O-])c1cccc(CNC2CCCCCC2)c1	i	i	i	i	i
O=C(c1nc2ccc(Cl)cn2c1CNCC[C@@H]1C[C@@H]2C=C[C@H]1C2)N1CCCCCCC1	i	i	i	64*	i
O=C(Cc1cccs1)NNC(=S)NC(=O)c1ccccc1	i	i	i	52*	i
COc1ccc(C(=O)OC2CCCCC2CN(C)C)cc1 (stereo not given)	i	i	i	i	i
CCCOc1ncnc2c1[nH]c1ccccc12	i	i	i	i	i
COc1cc(C(=O)NCC2(c3ccccc3)CCCC2)cc(OC)c1OC	i	i	i	i	i
CC(NCCCOc1cccc2ccccc12)c1ccccc1 (stereo not given)	i	i	i	69*	i
CC(C)(O)c1[nH]c2cc(F)ccc2c1C(C)(C)O	i	i	i	i	i
Cc1[nH]c2ccccc2c1SCC(=O)N1CCCCCC1	i	i	i	i	i
CCCCn1c(N)c(N(CC(C)C)C(=O)CSc2n[nH]c(-c3ccc(C)cc3)n2)c(=O)[nH]c1=O	i	i	i	i	i
O=C1CCN(Cc2ccccc2)CCN1[C@H](COc1ccccc1)Cc1ccccc1	.	i	i	65*	i
OCC1(CCc2ccccc2)CCN(Cc2cc(F)ccc2-n2cccn2)CC1	i	i	i	82*	i
SMILES	TRPC4 inh	TRPC4 PAM	TRPC6 inh	TRPC4 act	TRPC6 act
CC1(C)CC(NC2C3CC4CC(C3)CC2C4)CC(C)(C)N1 (stereo not given)	i	12*	i	i	i
Cc1ccc2c(c1)N(C(=O)CCC(=O)Nc1ccccc1Cl)CC(C)O2 (stereo not given)	-8*	i	i	i	i
Cc1ccc2nc3n(c2c1)CCCN3	i	i	i	i	i
O=C(c1ccncc1)N1CCN(C(=O)c2cccs2)CC1	i	i	i	i	i
O=C1/C(=C/c2ccc([N+](=O)[O-])cc2)C=C(c2ccccc2)N1c1ccc(O)cc1	i	i	-5.2*	i	i
CCCOc1ccc(CSC2=NCCN2)cc1[N+](=O)[O-]	i	12*	i	i	i
c1ccc(-c2cn(-c3ccccc3)c3[n+]2CCCS3)cc1	i	i	i	i	i
O=[N+]([O-])c1ccc(S(=O)(=O)NCCCc2ccccc2)cc1	i	57*	i	i	i
CC(C)Cc1nc(N2CCN(C(=O)c3ccccc3)CC2)c(C#N)c2c1CCC2	i	13*	i	i	i
Cc1cccc(CCN(C(=O)c2csnn2)C(C(=O)NC2CCCC2)c2ccco2)c1 (stereo not given)	i	i	i	i	i
Cc1sc2ncnc(NCC(c3ccccc3)N(C)C)c2c1C (stereo not given)	i	i	i	218*	i
Cc1ccc(S(=O)(=O)N(C)C)cc1NC(=O)COC(=O)Cc1ccsc1	i	i	i	i	i
O=C(CN(C(=O)CNC(=O)c1ccco1)c1ccc(F)cc1)NC1CCCCC1	i	i	i	i	i
Cc1cccc(C)c1OCCCCN1CCCCC1	i	i	i	i	i
Cc1ccc(-c2nc(CS(=O)CC(=O)NCCCc3ccccc3)c(C)o2)cc1 (stereo not given)	i	i	i	i	i
COc1ccc(/C=N/NC(=O)c2nn(-c3ccccc3)c(=O)c3c(N)scc23)cc1	i	i	i	i	i
Cc1ccc2[nH]c(O)c(N=O)c2c1	i	i	i	i	i
Cc1nc(N2CCN(Cc3ccccc3)CC2)nc2c1CCC2	i	i	i	i	i
O=C(c1ccc(Cl)c(Cl)c1)N(Cc1ccco1)c1ccc(O)cc1	-7*	i	i	i	i
COCCN(C(=O)Cn1nnc2ccccc21)C(C(=O)NC1CCCC1)c1cc(OC)ccc1OC (stereo not given)	i	i	i	i	24*
CC(C)C[C@@H](COc1ccccc1)N1CCN(Cc2ccccc2)CCC1=O	i	i	i	52*	i
CC(C)CN(C(=O)CC1CCCC1)c1c(N)n(Cc2ccccc2)c(=O)[nH]c1=O	i	i	i	i	i
CCN1CCN(CCOc2ccc(Br)cc2C)CC1	i	i	i	i	i
